High-throughput results (PubChem)
This is a sample that favours compounds with a hit; in the whole collection about 0.72% have one here.
hIAP block: blocks human intestinal alkaline phosphatase. purified IAP, CDP-Star luminescence, 30 min. inhibition, % at 10 µM. hit rate 0.12% among 330,000;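 active = inhibition reaching a set limit with compound at 10 µM in the primary screen, cut at about 35% in these data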
Target sequence (P09923 whole entry, looked up): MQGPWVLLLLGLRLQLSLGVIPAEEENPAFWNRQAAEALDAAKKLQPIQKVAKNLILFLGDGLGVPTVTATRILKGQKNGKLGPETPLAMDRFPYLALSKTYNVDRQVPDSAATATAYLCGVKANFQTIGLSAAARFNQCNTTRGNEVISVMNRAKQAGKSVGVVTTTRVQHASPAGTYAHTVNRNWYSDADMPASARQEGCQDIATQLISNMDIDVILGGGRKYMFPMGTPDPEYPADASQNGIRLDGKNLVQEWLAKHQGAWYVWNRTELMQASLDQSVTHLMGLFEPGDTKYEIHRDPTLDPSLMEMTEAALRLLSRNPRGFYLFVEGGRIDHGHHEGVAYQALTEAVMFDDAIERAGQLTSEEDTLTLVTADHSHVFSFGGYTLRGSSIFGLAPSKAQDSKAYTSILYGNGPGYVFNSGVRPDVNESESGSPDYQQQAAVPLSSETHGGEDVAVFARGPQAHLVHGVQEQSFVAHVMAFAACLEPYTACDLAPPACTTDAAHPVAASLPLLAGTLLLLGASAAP
mIAP block: mouse IAP inhibition. purified mouse IAP, CDP-Star luminescence, 30 min. inhibition, % at 10 µM. hit rate 0.2% among 330,000. AID 2806;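 active = inhibition of at least 40% at 10 µM in the primary screen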
mIAP activ: mouse IAP activation. muIAP, CDP-Star luminescence, 30 min; active compounds read high; 1 = vehicle-only enzyme signal, 0 = enzyme-free wells. activation factor at 10 µM. hit rate 0.24% among 330,000. AID 2805;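 active = activation factor of at least 2 at 20 µM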
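Assay system: mouse IAP enzyme; reagent: chemiluminescent substrate CDP-Star; dosing: test compounds delivered from DMSO solution; schedule: 30 min at room temperature; measured by: luminescence from enzymatic CDP-Star hydrolysis; controls: DMSO-only wells and no-enzyme negative control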
hIAP act: human IAP activation. P09923. purified human IAP, CDP-Star luminescence, 30 min; active compounds read high; 1 = vehicle-only enzyme, 0 = enzyme-free background. activation factor at 10 µM. hit rate 0.16% among 330,000;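 active = activation factor of the enzyme at least 2-fold when tested at 20 µM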
bIAP inh: blocks bovine intestinal alkaline phosphatase activity; purified bovine IAP, CDP-star luminescence, 30 min; inhibition, % at 20 µM; 190,000 tested, under 10 active; AID 1019;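 active = over 50% inhibition of intestinal alkaline phosphatase at 20 µM in the single-dose screen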
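Incubation: 30 min reaction at room temperature / Material: purified bovine intestinal alkaline phosphatase (IAP) enzyme / Input: enzyme at 1/65,000,000 dilution / Dosing: 20 µM single dose / Signal: CDP-star luminescence signal / Reagent: CDP-star chemiluminescent phosphatase substrate, 30 µM final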
bIAP activator: increases bovine intestinal alkaline phosphatase activity | purified bovine IAP, CDP-star luminescence, 30 min; active compounds read high; fold of DMSO-control signal, blank-subtracted | activation factor at 20 µM | hit rate 0.17% among 200,000;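 active = activation factor of 2 or more at 20 µM, a signal rise over negative controls twice the positive control's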
Of the large screens only hits and unclear results are named; the others gave an inactive call.

CCc1ccc(NC(=O)C(CC)Sc2nc3cc4c(cc3c(=O)n2Cc2ccco2)OCO4)cc1 (stereo unspecified)	bIAP activator 2.9
O=C(Nc1nc(-c2ccco2)c(-c2ccco2)s1)c1cnccn1	mIAP block 44 (no result: bIAP inh, bIAP activator)
O=C1CC(N2CCN(c3ccc(F)cc3)CC2)C(=O)N1c1ccc2c(c1)OCO2 (stereo unspecified)	none
Cc1cc(=O)n2[nH]c(-c3ccc(F)cc3)cc2n1	none
Cc1ccccc1-c1cn(-c2ccccc2)c(=S)[nH]1	none (no result: bIAP inh, bIAP activator)
COc1ccc(C(C(=O)NC2CCCC2)N(Cc2ccc(C)cc2)C(=O)c2ccn[nH]2)cc1OC (stereo unspecified)	bIAP activator 2.7
CCOc1ccc(CCNC(=O)Cn2nc(C)n3cccc3c2=O)cc1OCC	none (no result: bIAP inh, bIAP activator)
Cc1ccc2nc(N3C(=O)C(O)=C(C(=O)c4ccc(C)o4)C3c3ccco3)sc2c1 (stereo unspecified)	mIAP block 49.9 (no result: bIAP inh, bIAP activator)
Cc1ccc(S(=O)(=O)N2CCC(C(=O)OCC(=O)NCc3cccc(Cl)c3)CC2)cc1C	none (no result: bIAP inh, bIAP activator)
COc1cc(C(=O)NCC(=O)Nc2c(C)cccc2C)ccc1OCC(=O)N1CCOCC1	none (no result: bIAP inh, bIAP activator)
O=C(Nc1ccc(Br)cc1)Nc1ccccc1F	mIAP activ 2.17
Cc1cccc(C(=O)N/N=C/c2ccc[nH]2)c1	mIAP block 40
COc1ccc(N2CCN(C(c3cccs3)C(C)NS(C)(=O)=O)CC2)cc1 (stereo unspecified)	none
O=C(O)CCN1C(=O)/C(=C/c2ccc(-c3nc4ccccc4s3)o2)SC1=S	none
CCc1ccc(-c2nc(CN3CCC(C(=O)NCCN(CC)c4ccccc4)CC3)c(C)o2)cc1	mIAP activ 2.01, bIAP activator 4.4
CCOc1ccc(C(=O)N/N=C/c2ccccc2[N+](=O)[O-])cc1	bIAP activator 2
Cc1ccc(OCCNS(=O)(=O)c2ccc(N3CCCC3=O)cc2)cc1C	none
C=C1CCN([C@@H](CC(C)C)C(=O)NCc2ccc(Cl)c(Cl)c2)S(=O)(=O)c2ccccc21	none (no result: bIAP inh, bIAP activator)
Cc1ccc(CSCc2nc3ccccc3[nH]2)cc1	bIAP activator 2.3 (no result: hIAP block, mIAP block, mIAP activ, hIAP act)
FC(F)(F)c1cccc(NC(=S)NCc2ccccc2)c1	mIAP activ 2.2
O=C(O)c1ccc(N=Nc2c(O)[nH]c3ccc(Br)cc23)cc1	none (no result: bIAP inh, bIAP activator)
CCSc1nc2c(c(=O)[nH]c(=O)n2C)n1C/C=C(/C)Cl	none
COc1ccc(OC)c(CCNC(=O)Cn2nc(C)c3c(C)n(-c4ccccc4)nc3c2=O)c1	none (no result: bIAP inh, bIAP activator)
CC1CCCN(C(C(=O)Nc2ccc3c(c2)OCO3)c2ccccc2)C1 (stereo unspecified)	bIAP activator 2.1
O=C(Nc1ccccc1C(=O)NC(Cc1ccccc1)C(=O)NC1CCCCCC1)c1ccccc1 (stereo unspecified)	mIAP activ 2.3
O=C(Cc1csc(-c2ccccc2)n1)Nc1ccc(C(F)(F)F)cc1	none
CCOC(=O)c1sc(N=NC2=C(O)CCCC2=O)c(C(=O)OCC)c1C	mIAP block 40.0
C[C@@H]1C=C[C@](Cc2ccccc2)(C(=O)NCCc2c[nH]c3ccccc23)N1C(=O)c1ccccc1	bIAP activator 2.1
S=C(NCc1ccco1)Nc1ccc(Cl)c(Cl)c1	mIAP activ 2.3
C/C(N)=C(/C#N)C(=O)CSc1nnc(COc2ccccc2Cl)o1	bIAP activator 2.1
CCN(CC)S(=O)(=O)c1ccc(N2CCN(C)CC2)c(NC(=O)Nc2ccc(C)cc2)c1	mIAP activ 2 (no result: bIAP inh, bIAP activator)
Cc1ccc(NC(=O)Cc2csc(-c3ccccc3)n2)cc1F	hIAP block 36
Cc1ccc(-n2c(SCC(N)=O)nnc2-c2cccnc2)c(C)c1	mIAP activ 2
COc1ccccc1/C=c1\sc2nc(-c3ccccc3OC)nn2c1=O	none
C=C(C)[C@@H]1CC[C@]2(C(=O)O)CC[C@]3(C)C(CCC4[C@@]5(C)CC[C@H](O)C(C)(C)C5CC[C@]43C)C12 (stereo partly specified)	mIAP block 47.0 (no result: bIAP inh, bIAP activator)
O=C(Nc1cccc(C(F)(F)F)c1)NC1CCN(S(=O)(=O)c2ccc(F)cc2)CC1	mIAP activ 2.3
